From PubChem BioAssay
In the library only some 0.79% were active in any assay of this set; here they are far more common.
mIAP activ = activators of mouse IAP, primary screen, biochemical, luminescence, uHTS | intestinal alkaline phosphatase [Mus musculus] | muIAP, CDP-Star luminescence, 30 min; active compounds read high; 1 = vehicle-only enzyme signal, 0 = enzyme-free wells | activation factor at 10 µM | 330,000 compounds, 0.24% hits | AID 2805, 2010;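 active = activation factor of at least 2 at 20 µM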
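System: mouse IAP enzyme. Reagent: CDP-Star chemiluminescent phosphatase substrate. Benchmarks: DMSO wells, no-enzyme wells. Times: 30 min enzyme-substrate-compound incubation at room temperature. Detection: luminescence from enzymatic CDP-Star hydrolysis. Doses: test compounds delivered from DMSO solution.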
bIAP act = bovine intestinal alkaline phosphatase activators, primary screen, biochemical, bovine IAP, CDP-star luminescence | alkaline phosphatase, intestinal [Bos taurus] | purified bovine IAP, 30 min; active compounds read high; fold of DMSO-control signal, blank-subtracted | activation factor at 20 µM | 200,000 compounds, 0.17% hits | AID 1016, 2008;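 active = activation factor of 2 or more at 20 µM, a signal rise over negative controls twice the positive control's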
bIAP inh = bovine intestinal alkaline phosphatase inhibitors, primary screen, selectivity assay for TNAP inhibitor project, biochemical, bovine IAP, CDP-star luminescence. 190,000 tested, under 10 active. alkaline phosphatase, intestinal [Bos taurus]. purified bovine IAP, 30 min. inhibition, % at 20 µM. AID 1019, 2008;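 active = over 50% inhibition of intestinal alkaline phosphatase at 20 µM in the single-dose screen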
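System: purified bovine intestinal alkaline phosphatase (IAP) enzyme; Input: IAP diluted 1/65,000,000 in the well; Measured by: CDP-star luminescence signal; Compound dosing: 20 µM single dose; Incubation: 30 min reaction at room temperature.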
hIAP block = human IAP inhibitors, primary screen, biochemical, luminescence, uHTS; Intestinal-type alkaline phosphatase (Homo sapiens), P09923; purified IAP, CDP-Star luminescence, 30 min; inhibition, % at 10 µM; 330,000 compounds, 0.12% hits; AID 2544, 2010;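 active = inhibition reaching a set limit with compound at 10 µM in the primary screen, cut at about 35% in these data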;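 note: plate controls were DMSO wells with enzyme for no effect and no-enzyme buffer wells for full effect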
Target sequence (P09923 whole entry, looked up): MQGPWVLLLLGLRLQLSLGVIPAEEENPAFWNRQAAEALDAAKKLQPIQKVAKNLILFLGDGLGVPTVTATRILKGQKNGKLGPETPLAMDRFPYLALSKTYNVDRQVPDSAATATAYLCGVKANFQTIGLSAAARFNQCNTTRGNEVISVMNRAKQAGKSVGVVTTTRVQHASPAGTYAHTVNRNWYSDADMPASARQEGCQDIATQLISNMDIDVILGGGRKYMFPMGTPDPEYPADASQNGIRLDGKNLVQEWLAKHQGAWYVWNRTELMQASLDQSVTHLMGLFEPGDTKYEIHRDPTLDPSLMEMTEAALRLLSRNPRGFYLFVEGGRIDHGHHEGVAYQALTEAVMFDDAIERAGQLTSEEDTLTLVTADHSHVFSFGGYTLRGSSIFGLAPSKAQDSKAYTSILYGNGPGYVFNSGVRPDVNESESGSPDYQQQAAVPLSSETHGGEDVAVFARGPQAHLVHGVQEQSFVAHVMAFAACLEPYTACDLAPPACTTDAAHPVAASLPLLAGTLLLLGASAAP
hIAP activ = human IAP activators, primary screen, biochemical, luminescence, uHTS; Intestinal-type alkaline phosphatase (Homo sapiens), P09923; purified human IAP, CDP-Star luminescence, 30 min; active compounds read high; 1 = vehicle-only enzyme, 0 = enzyme-free background; activation factor at 10 µM; 330,000 compounds, 0.16% hits; AID 2524, 2010;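 active = activation factor of the enzyme at least 2-fold when tested at 20 µM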
mIAP block = inhibitors of mouse IAP, primary screen, biochemical, luminescence, uHTS. intestinal alkaline phosphatase [Mus musculus]. purified mouse IAP, CDP-Star luminescence, 30 min. inhibition, % at 10 µM. 330,000 compounds, 0.2% hits. AID 2806, 2010;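 active = inhibition of at least 40% at 10 µM in the primary screen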;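 note: plate controls were DMSO with enzyme for no effect and no enzyme wells for full effect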
* = called active by the depositor; i = inactive; . = no result shown.

SMILES	mIAP activ	bIAP act	bIAP inh	hIAP block	hIAP activ	mIAP block
COc1ccc(S(=O)(=O)N(C)C[C@H]2Oc3ccc(NC(=O)Nc4ccc5c(c4)OCO5)cc3CC(=O)N([C@@H](C)CO)C[C@@H]2C)cc1	1.44	.	.	-17.5	1.18	-43.9
COc1ccc(N=C2NC(=O)/C(=C\C=C\c3ccco3)S2)cc1	0.646	0.9	14.2	6.1	0.939	35.4
C[C@H](CO)N1C[C@H](C)[C@H](CN(C)S(=O)(=O)c2cccs2)Oc2ccc(NC(=O)Nc3ccc4c(c3)OCO4)cc2CC1=O	2.29*	.	.	-2.0	1.02	-129.0
COc1cccc(NC(=O)Nc2cc(Cl)ccc2C)c1	2.23*	1.2	-16.5	15.7	0.843	-122.7
NC(=O)c1ccsc1NC(=O)CSc1nncs1	0.912	.	.	-1.6	1.02	8.8
S=C(Nc1ccc(Br)cc1)NC1CCCCC1	2.5*	1.1	-11.4	0.7	0.993	-149.6
CCn1nc(C)c(/C=N/NC(=O)c2ccc3c(c2)c(C)c(C)n3Cc2ccccc2)c1C	4.26*	7*	i	16.0	0.84	-326.2
CC1CCCCC1NC(=S)Nc1ccc(Cl)cc1Cl (configuration not stated)	2.78*	1	-2.3	-5.3	1.05	-177.8
CC[C@@H](C)[C@@H](C(=O)N1CCNCC1)n1cc(CCC(=O)O)nn1	0.984	0.9	14.3	7.4	0.926	1.6
COc1cc(/C=C2\SC(=S)N(CCCCC(=O)O)C2=O)ccc1OS(=O)(=O)c1ccc(C)cc1	0.958	.	.	-20.3	1.2	4.2
COc1ccc(C(=O)Nc2nc3ccccc3[nH]2)cc1OC	0.959	2.2*	-122.1	3.0	0.97	4.1
COC(=O)c1cccc(NC(=O)NC23CC4CC(CC(C4)C2)C3)c1	2.56*	1	2.2	1.8	0.982	-156.4
CCN(CC)c1nc(OCCNC(=O)Nc2ccccc2)nc(N(CC)CC)n1	2.48*	1.4	-42.5	-10.8	1.11	-147.8
COc1cccc(NC(=O)Nc2cc(NC(=O)Nc3cccc(OC)c3)c(C)nc2C)c1	2.03*	0.9	9.2	-18.8	1.19	-102.7
Fc1ccccc1CNC(=S)Nc1cccc(C(F)(F)F)c1	2.67*	0.9	10.9	22.5	0.775	-166.7
COc1cccc(C(O)c2nc3ccccc3n2C(C)C)c1 (configuration not stated)	0.97	2.1*	-105.4	-14.5	1.15	3.0
COc1ccc(C2=NOC(Cn3nc(-c4ccccc4)cc3C(=O)NCc3ccc(C)cc3)C2)cc1 (configuration not stated)	3.31*	.	.	-8.3	1.08	-231.1
COc1ccc(NC(=O)c2csc(C)c2)cc1OC	1.04	.	.	-24.8	1.25	-3.8
S=C(NCc1ccccc1)Nc1cccc(Cl)c1	2.27*	0.9	7.5	-8.5	1.08	-127.1
O=C(Nc1cc(Oc2ccccc2)cc([N+](=O)[O-])c1)C12CC3CC(C1)CC(n1cnc(Cl)n1)(C3)C2	0.846	0.9	12.1	-28.4	1.28	15.4
CC1CCCCC1NC(=S)Nc1ccc(SC(F)F)cc1 (configuration not stated)	3.27*	0.8	20.6	-10.5	1.1	-227.4
O=C(Nc1ccc(NC(=O)c2ccc(Cl)c(S(=O)(=O)N3CCOCC3)c2)cc1)c1ccccc1	1.06	.	.	-15.1	1.15	-5.7
Fc1cc(NC(=S)NCc2ccc(CNC(=S)Nc3ccc(Cl)c(F)c3)cc2)ccc1Cl	2.12*	.	.	-14.8	1.15	-111.5
CN(CCC1CCOCC1)C(=O)c1cc(COc2c(F)cccc2F)on1	0.988	.	.	-2.3	1.02	1.2
CC(C)Cn1c(N)c(C(=O)COC(=O)c2nccnc2N)c(=O)n(C)c1=O	0.518	.	.	-14.2	1.14	48.2*
